The source of these data is ChEMBL document CHEMBL2202981, “Synthesis and cytotoxicity evaluation of highly functionalized pyranochromenes and pyranopyrans” (Bioorg Med Chem Lett, 2012).

Common to all, as to format: functional, cell-based
The test system of assay [1] is A549. Kind of assay: Cytotoxicity against human A549 cells by MTT assay. The note with it: for IC50: a549; for pIC50: Homo sapiens, A549, read-out: IC50. (In general: Tetrazolium assays rely on reduction of a dye to a coloured formazan, in cell work by metabolically active cells.)
Assay [2] has as its system MCF7. As to the kind of experiment: Cytotoxicity against human MCF7 cells by MTT assay. The note with it: for pIC50: Homo sapiens, MCF7, read-out: IC50; for IC50: mcf7. Summed up:
(§1)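 MTT assay on four human tumour lines: A549 (alveolar adenocarcinoma epithelial), HeLa (cervical cancer), MDA-MB-231 and MCF7 (breast adenocarcinoma). Dose-response curves were plotted from absorbance data, and IC50 was calculated from them. Each value is the average of two independent experiments.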

Assay [3] concerns HeLa. As to the kind of experiment: Cytotoxicity against human HeLa cells by MTT assay. As to conditions: for pIC50: Homo sapiens, HeLa, read-out: IC50; for IC50: hela; call rule not given here. The essentials: as §1
Assay [4] deals with MDA-MB-231. Kind of assay: Cytotoxicity against human MDA-MB-231 cells by MTT assay. The note with it: for pIC50: Homo sapiens, MDA-MB-231, read-out: IC50; for IC50: mda-mb-231. The essentials: as §1

The structures appear in SMILES notation. pIC50: −log10 of the molar value. Where only a bound is given, the exact number is not on record here.

For the compound `CCOC(=O)C1C(c2ccc(F)cc2)c2c(c3ccccc3oc2=O)OC1(O)C(F)(F)F` (racemic), the IC50 result in assay [1] is “Not Active”. For the same compound, the pIC50 is 5.12 in assay [2], 4.96 in assay [3] and 4.95 in assay [4].

Take `CCOC(=O)C1C(c2ccc(C#N)cc2)c2c(c3ccccc3oc2=O)OC1(O)C(F)(F)F` (racemic): the IC50 entry in assay [1], in assay [2], in assay [3] and in assay [4] was “Not Active” each time.

For `CCOC(=O)C1C(c2ccc(OC)cc2)c2c(c3ccccc3oc2=O)OC1(O)C(F)(F)F` (racemic), the pIC50 is 4.08 in assay [1], 4.14 in assay [2], 4.95 in assay [3] and 5.66 in assay [4].

As for `CCOC(=O)C1C(c2ccc(O)cc2)c2c(c3ccccc3oc2=O)OC1(O)C(F)(F)F` (racemic), the IC50 entry in assay [1], in assay [2], in assay [3] and in assay [4] was “Not Active” throughout.

`CCOC(=O)C1C(c2ccc(O)c(OC)c2)c2c(c3ccccc3oc2=O)OC1(O)C(F)(F)F` (racemic): the IC50 entry in assay [1], in assay [2], in assay [3] and in assay [4] was “Not Active” each time.

With `CCOC(=O)C1C(c2ccc(C(C)C)cc2)c2c(c3ccccc3oc2=O)OC1(O)C(F)(F)F` (racemic), the IC50 entry in assay [1], in assay [2], in assay [3] and in assay [4] was “Not Active” each time.

For the compound `CCOC(=O)C1C(c2ccc(OC)c(OC)c2)c2c(c3ccccc3oc2=O)OC1(O)C(F)(F)F` (racemic), the pIC50 in assay [1] is 4.46; in assay [2] it was 4.27; in assay [3] it was 4.06; in assay [4], 5.11.

Regarding `CCOC(=O)C1C(c2ccc([N+](=O)[O-])cc2)c2c(c3cc(F)ccc3oc2=O)OC1(O)C(F)(F)F` (racemic), the IC50 result in assay [1], in assay [2], in assay [3] and in assay [4] was “Not Active” in each case.

As to `CCOC(=O)C1C(c2ccc(F)cc2)c2c(c3cc(F)ccc3oc2=O)OC1(O)C(F)(F)F` (racemic), the IC50 entry in assay [1], in assay [2], in assay [3] and in assay [4] was “Not Active” in each case.

As to `CCOC(=O)C1C(c2ccc(C#N)cc2)c2c(c3cc(F)ccc3oc2=O)OC1(O)C(F)(F)F` (racemic), the IC50 result in assay [1], in assay [2], in assay [3] and in assay [4] was “Not Active” each time.

On to `CCOC(=O)C1C(c2ccc(O)cc2)c2c(c3cc(F)ccc3oc2=O)OC1(O)C(F)(F)F` (racemic), for which the pIC50 was 4.47 in assay [1], 5.18 in assay [2], 4.94 in assay [3] and 5.18 in assay [4].

For the compound `CCOC(=O)C1C(c2cccnc2)c2c(c3ccccc3oc2=O)OC1(O)C(F)(F)F` (racemic), the IC50 entry in assay [1], in assay [2], in assay [3] and in assay [4] was “Not Active” each time.

Regarding `CCOC(=O)C1C(c2ccc(C)cc2)c2oc(CO)cc(=O)c2OC1(O)C(F)(F)F` (racemic), the IC50 entry in assay [1], in assay [2], in assay [3] and in assay [4] was “Not Active” in each case.

As for `CCOC(=O)C1C(c2ccc(OC)cc2)c2oc(CO)cc(=O)c2OC1(O)C(F)(F)F` (racemic), the IC50 entry in assay [1], in assay [2], in assay [3] and in assay [4] was “Not Active” throughout.

As to `CCOC(=O)C1C(c2ccc(O)cc2)c2oc(CO)cc(=O)c2OC1(O)C(F)(F)F` (racemic), the IC50 entry in assay [1], in assay [2], in assay [3] and in assay [4] was “Not Active” in each case.

With `COc1cccc2c1C(=O)c1c(O)c3c(c(O)c1C2=O)C[C@@](O)(C(=O)CO)C[C@@H]3O[C@H]1C[C@H](N)[C@H](O)[C@H](C)O1` [DOXORUBICIN], the pIC50 in assay [3] and in assay [4] was > 6.00 in each case.

By pIC50 is commonly meant the negative decadic logarithm of the IC50, by convention in mol/L.
